Consider 48 sequences from the EternaBench riboswitch data.

The subject of the data set is MS2 coat protein. As to the kind of experiment: apparent Kd, MS2 coat protein; higher = weaker binding; RNA-MaP array; FMN 200 µM where present. The essentials: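 Designs were transcribed by stalled E. coli RNA polymerase on Illumina sequencing-chip clusters. They were titrated with SNAP-549-labelled MS2 coat protein from 0.7 or 1.5 nM, doubling to 3 µM, in 100 mM Tris-HCl pH 7.5, 80 mM KCl, 4 mM MgCl2, BSA, DTT, yeast tRNA and Tween-20, without and then with constant ligand. The apparent Kd is the median of filtered per-cluster fits after normalisation of green signal to red-channel RNA signal and control-cluster median Fmax.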

The mark [1] stands for this setting: designed as: OFF switch for flavin mononucleotide, no ligand.
[2] abbreviates: ligand present: flavin mononucleotide, designed as: OFF switch for flavin mononucleotide.
Setting [3] is: designed as: ON switch for flavin mononucleotide, no ligand.
Where [4] appears, read: ligand present: flavin mononucleotide, designed as: ON switch for flavin mononucleotide.

Regarding “CAGUCUACAGGAUAUACAUGAGGAUCACCCAUGUGUUUUCACUUUCAGUAGUCUAUAUGUAGAAGGGUAGACUG”, the “apparent Kd” value under setting [1] came to 24.8 nM and the “apparent Kd” value under setting [2] worked out at 90.1 nM.

On to “GGUGCGUUUGUGAGGAUAUGCUGGUCCUUGGAUCAGCAGAAGGCACAUGAGGAUCACCCAUGUGGUGUCGUCCC”, for which the “apparent Kd” value was determined as 348 nM under setting [1] and 44.7 nM under setting [2].

As to “UGCGGUAGAGGAUAUACGUAGAUACAGAUUCAUGUAGAACUACAUGAGGAUCACCCAUGUAGAAGGCUAUCGCU”, the “apparent Kd” value came out at 39.2 nM under setting [1] and 482 nM under setting [2].

As to “UCACGGGACUAAGGAUAUAUGAGUACCAUUUACAUAGAAGGUAGAAUGUUAGAUCAUAAACUAAACAUGAGGAUCACCCAUGUU”, the “apparent Kd” value under setting [1] turned out to be 19.4 nM and the “apparent Kd” value under setting [2] is 18.6 nM.

Take “CGUAGCUCCUGUUCGAAUCUCCGUGAGGAUAUCUUCAGACAUGAGGAUCACCCAUGUACAAAGGAAGAGAAGGCACGGUCCGAU”: the “apparent Kd” value was determined as 4.86 nM under setting [3] and 4.33 nM under setting [4].

As for “GCGUAAUAGGUGUAGCUAGUCGUGCAAGAAGGGUGGUGAACAUGAGGAUCACCCAUGUGGUCAGUACAGGAUAUUGCUAUACGA”, the “apparent Kd” value reads like this: under setting [3], 561 nM; under setting [4], 162 nM.

As to “AUACACUUUCGAGGAUAUCGGUGAUAAAUUUUACGAGAAGGCGAUAAAAGAUAUAAUCUUAUAUACAUGAGGAUCACCCAUGUU”, the “apparent Kd” value runs as follows: under setting [3], 27.3 nM; under setting [4], 25.1 nM.

In the case of “AAUUCACAUGAGGAUCACCCAUGUCAGGAUAUGGUUUCACUUUUUUCUUUUCUUGAUUCCAGAAGGGACAGCUA”, the “apparent Kd” value is 77.3 nM under setting [1] and 68.5 nM under setting [2].

As for “GGUUGGCGAGGAUAUACAUGAGGAUCACCCAUGUGGUCCUGUGGCUGGUCAAACCUUUGUAGAAGGCGCGGGUC”, the “apparent Kd” value runs as follows: under setting [1], 236 nM; under setting [2], 228 nM.

For “UCUCAGUGAGGAUAUGCCAGGGACUAAUUCGUCCACCCGUCGCAGAAGGCACAUGAGGAUCACCCAUGUGGAUG”, the “apparent Kd” value by setting is: under setting [1], 109 nM; under setting [2], 54.5 nM.

As for “UUAAUUAUACAAGGAUAUCUAUUGUAAUUUCGUCUUACAUGAGGAUCACCCAUGUUAAUAUUUUUAGAGAAGGUGUAUUUUCAG”, the “apparent Kd” value runs as follows: under setting [3], 113 nM; under setting [4], 63.7 nM.

On to “CCGCCCUGAGGAUAUCCACCCUCAUACAUGAGGAUCACCCAUGUUCACCCUUGGGUUCCCGGAGAAGGCAGCUUUC”, for which the “apparent Kd” value by setting is: under setting [1], 347 nM; under setting [2], 393 nM.

Consider “AGUCAGAGCAGAGGAUAUAUACAUGAGGAUCACCCAUGUGACUGCCUAUGCUCGAAAGAGUAUGUAUAGAAGGCUGCUCUGACA”, for which the “apparent Kd” value by setting is: under setting [1], 611 nM; under setting [2], 276 nM.

“AAUUUACAGCUAGGAUAUACAUGAGGAUCACCCAUGUAAUGAUCGGAUCUUAUGAUCGUAUCCGUGUAGAAGGAGCAAAUAAGA”: the “apparent Kd” value under setting [1] was determined as 8.12 nM and the “apparent Kd” value under setting [2] came to 8.8 nM.

On to “AGCAUGUAAGGAUAUGCAAGUGGUAUGGAUCGUACCAGAAAGCAGAAGGUACAUGAGGAUCACCCAUGUGCUCC”, for which the “apparent Kd” value under setting [1] was 29.2 nM and the “apparent Kd” value under setting [2] worked out at 67.5 nM.

Take “CCAGGCUUCGAGAAGGACAUGAGGAUCACCCAUGUGCGUGUGAAGCAGCCGUGAGGCUGCAUCAUGUAGGAUAUCGGAGUCUGG”: the “apparent Kd” value under setting [1] came to 71.9 nM and the “apparent Kd” value under setting [2] was found to be 499 nM.

As for “AUAUAUAGUGUGAGGAUAUGCUGGUCCUUGGAUCAGCAGAAGGCACAUGAGGAUCACCCAUGUAGUUUAUUUUA”, the “apparent Kd” value reads like this: under setting [1], 31.7 nM; under setting [2], 76.7 nM.

Take “ACAUGACAUGAGGAUCACCCAUGUGAGGAUAUGCGAAAAAAAAAAAAAAAAAAAAAAAGCAGAAGGCACAAAAA”: the “apparent Kd” value came to 180 nM under setting [1] and 280 nM under setting [2].

On to “UUGAGGUGCAAGAAGGAUCACAUGAGGAUCACCCAUGUAAUAUAAAGUCUCGAGAUUUUAUAUUGAUAGGAUAUUGCACCGAAC”, for which the “apparent Kd” value runs as follows: under setting [3], 42.2 nM; under setting [4], 6.26 nM.

For “ACGCUUUGGGAGAAGGUACGUUAAUUUUUUUCCACAUGAGGAUCACCCAUGUAAGGAUAUCCCGGCGUUAAAUAGGCUACAGCA”, the “apparent Kd” value by setting is: under setting [1], 7.2 nM; under setting [2], 8.14 nM.

As for “UCACGGGAUUGAGGAUAUAUAUUAAUUUUUACAAUAGAAGGCAAAUUGUUAGUUUUUUCACUUUACAUGAGGAUCACCCAUGUU”, the “apparent Kd” value reads like this: under setting [1], 26.2 nM; under setting [2], 24 nM.

As for “AUAGCAACAUGAGGAUCACCCAUGUAGGAUAUCGCUAUUGUAAUCAUGAAACAUGAUUACAAUAGCGAGAAGGACAUAUGCUAC”, the “apparent Kd” value runs as follows: under setting [1], 9.33 nM; under setting [2], 11 nM.

For the sequence “UGGUACAUGGGAGGAUAUGGAGUGAAGACAUGAGGAUCACCCAUGUUAUAAAUGCCGAGAGGCAACUAGAAGGCCCAUGUACCU”, the “apparent Kd” value runs as follows: under setting [3], 77.7 nM; under setting [4], 14.3 nM.

For “UCUUUACAUGAGGAUCACCCAUGUGAGGAUAUGGAUUCGCUGGCCGUAGCCAGUGGAUCCAGAAGGCGCGUGAU”, the “apparent Kd” value was 74.7 nM under setting [1] and 64.9 nM under setting [2].

Take “UCUACAUAAAUUCAUCAAUACAGAAAGGAUAUGAGAUACAUGAGGAUCACCCAUGUGCAUGGGAAUUAGAAGGUUCAAUUAACU”: the “apparent Kd” value reads like this: under setting [1], 98.5 nM; under setting [2], 67.2 nM.

For the sequence “CAAUUUAUAUCAGGAUAUACAAUACAAUUAUUAGUAGAAGGGAUUAAUACAUGAGGAUCACCCAUGUCAUGUGUCAUAAUAACC”, the “apparent Kd” value worked out at 22.6 nM under setting [1] and 18.1 nM under setting [2].

Take “UUAUUAUAUGUAGGAUAUGCAUAUUAGUAUUGUGCAGAAGGACAUGAGGAUCACCCAUGUAUAUUAUUAUUAUAUAUUAUAUAU”: the “apparent Kd” value runs as follows: under setting [1], 14.6 nM; under setting [2], 21.4 nM.

Turning to “UACAUGAGGAUCACCCAUGUUUUGUCGUGUAUGGUAUUUAUCUAGGAUAUCAUUUUAUUUAGGUAUGAGAAGGAGAAUAUUAAU”, the “apparent Kd” value by setting is: under setting [1], 35.4 nM; under setting [2], 36.2 nM.

As to “CUGUGACGGUGCGCAAGUGGACGGAGAAGGCAGACAUGAGGAUCACCCAUGUGAGCCUGCUAUUCUGAGGAUAUCCGUUCGUAC”, the “apparent Kd” value by setting is: under setting [1], 27 nM; under setting [2], 132 nM.

As to “UGUCCAUAGCAGAAGGACAUGAAUAACCAUGAAAACAUGAGGAUCACCCAUGUAGGAUAUGCUAUGGACUAAGAGCGAAAGCUC”, the “apparent Kd” value is, setting by setting: under setting [1], 15 nM; under setting [2], 175 nM.

Regarding “AGUAGAUCAGGAUAUACGUGAAAGGUCAAAGUGUCCCUUCUACAUGAGGAUCACCCAUGUAGAAGGGAUCUACA”, the “apparent Kd” value runs as follows: under setting [1], 12.8 nM; under setting [2], 12.5 nM.

For the sequence “AUACAAUUUCGAGGAUAUCGGUGAUAAAUAAUACGAGAAGGCGAUGAAAGAUAUAAUCCUAUUUACAUGAGGAUCACCCAUGUU”, the “apparent Kd” value was 34.8 nM under setting [3] and 31.1 nM under setting [4].

With “UCACGGCUCGGAGGAUAUGACACAUGAGGAUCACCCAUGUGUGUAAGCCAAUAAACCUACAAAUGUCAGAAGGCCGCGCCUCAU”, the “apparent Kd” value came out at 15.3 nM under setting [1] and 14.7 nM under setting [2].

Regarding “AAUUAUUAUUGAGGAUAUCGUAUUGAAACAAUACGAGAAGGCGGAAUAAACAUGAGGAUCACCCAUGUGAGCCUGAUGCUUGUG”, the “apparent Kd” value amounted to 17 nM under setting [1] and 18.7 nM under setting [2].

With “AAUUAUUAUUGAGGAUAUCGUAUUGAAACAAUAUGAGAAGGCGGGAUAAACAUGAGGAUCACCCAUGUGAGCCUGAUGCUUGUG”, the “apparent Kd” value by setting is: under setting [1], 16.3 nM; under setting [2], 15.6 nM.

“UGUCGGAGCAGAGGAUAUUACAUGAGGAUCACCCAUGUAUGAACCCAUAGCUGGAAACAGCAAUGUAAGAAGGCUGCUCCGACA”: the “apparent Kd” value reads like this: under setting [1], 8.97 nM; under setting [2], 82.4 nM.

As for “CAGUGCUGUUGAGAGGAUAUGCGGCGACGGACAUGAGGAUCACCCAUGUUAGCGACAGCGUUGCGGCAGAAGGCUCUGCCCACUG”, the “apparent Kd” value under setting [3] worked out at 11.2 nM and the “apparent Kd” value under setting [4] was 10.4 nM.

As for “UGUUGUAAACAGAACAUGAGGAUCACCCAUGUGCUCUCGUGUAAGGAUAUACAUUCGUAUGGAAAGUAGAAGGUACUAAUUAUG”, the “apparent Kd” value turned out to be 103 nM under setting [3] and 117 nM under setting [4].

For “GCGUUCUUGUAGAAGGUACAUACAAUCUCUUUUUAACACAUGACACAUGAGGAUCACCCAUGUUGUAAGGAUAUACAUGAACGC”, the “apparent Kd” value by setting is: under setting [3], 8.7 nM; under setting [4], 8.86 nM.

Turning to “AGUCGGAGCAGAGGAUAUACAUGAGGAUCACCCAUGUAAAUGAAUGAAGCCUGGAAACAGGCAAUGUAGAAGGCUGCUCCGACA”, the “apparent Kd” value by setting is: under setting [1], 17.6 nM; under setting [2], 54.2 nM.

With “CACGAUCAUGUAGGAUAUAUACUGGAAUACAGUAUAGAAGGACAUGAGGAUCACCCAUGUUAAGUGCCUCCAAGUAAGAUCGUG”, the “apparent Kd” value under setting [1] worked out at 17 nM and the “apparent Kd” value under setting [2] is 23 nM.

As to “UGUGUGUGACAGGAUAUGCAGGUUAUGAGACGGGUAGAAGGGUCUACAUGAGGAUCACCCAUGUGGCCGGUUGG”, the “apparent Kd” value runs as follows: under setting [1], 18 nM; under setting [2], 16.9 nM.

Consider “GCUAGUAUUGCAGGAUAUUGAGAAUAAUUAUUACAAGAAGGGCAUAACAUGAGGAUCACCCAUGUUUUCCUUAAUGAUACUAGC”, for which the “apparent Kd” value turned out to be 5.33 nM under setting [1] and 5.59 nM under setting [2].

As to “UCGCGGGUGCAGAAGGGAUAGGCCUAUUGUCGUGGAGUCUAAACUUAACAUGAGGAUCACCCAUGUCAGGAUAUGCCCACGCGA”, the “apparent Kd” value under setting [1] was 9.17 nM and the “apparent Kd” value under setting [2] came out at 10.2 nM.

As for “AGCCCUGACGUCAGGAUAUCCGGCCAAUAGGCCAAGGAGAAGGGACAUGAGGAUCACCCAUGUGCUUGGGUCCG”, the “apparent Kd” value under setting [1] worked out at 23.7 nM and the “apparent Kd” value under setting [2] is 37 nM.

On to “CCGGAUAUGCAGGAUAUCGUAUCGGAGACGAUACGAGAAGGGUAUACAUGAGGAUCACCCAUGUGUCCUACCGG”, for which the “apparent Kd” value under setting [1] came to 26.4 nM and the “apparent Kd” value under setting [2] was 32.1 nM.

On to “GUGCAUACGUGAGGAUAUGUAUUAGAUAGUGGUACAGAAGGCAUGUCUGAUGACAUGAGGAUCACCCAUGUUGGCACAAUGCGC”, for which the “apparent Kd” value came out at 51.5 nM under setting [3] and 30.2 nM under setting [4].

For the sequence “AACAGGUCAGGAUAUACAUGAGGAUCACCCAUGUAACAAGCGGAGGCGACUUCUCAAGGUAGAAGGGAUCUCCG”, the “apparent Kd” value is 19.8 nM under setting [1] and 18.9 nM under setting [2].
